Assay results from ChEMBL document CHEMBL5712918, “Targeting methyltransferase PRMT5 retards the carcinogenesis and metastasis of HNSCC via epigenetically inhibiting Twist1 transcription” (Neoplasia, 2020).
Activity calls are given as the source filed them. The calls are words filed in the database; no cut-off is given here.

Experiments:
Rattus norvegicus [1] = assay: Antitumor activity against 4-Nitroquinoline-1-Oxide induced cancer Sprague-Dawley rat carcinogenic model assessed as reduction in number of Twist1 positive cells at 30 mg/kg, iv administered on week 12 and measured on week 22 by IHC assay; type: functional, organism-based; details: time 10.0 weeks
Method in brief: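 4NQO-induced SD rat tongue lesions (0.002% 4NQO in drinking water for 12 weeks; tail-vein 30 mg/kg from week 12; killed at week 22). IHC with Twist1 antibody 1:250. Percentage of positive cells from 5 random fields per sample. Groups n = 11/6, mean ± SD, Student's t test.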

Rattus norvegicus [2] = assay: Antitumor activity against 4-Nitroquinoline-1-Oxide induced cancer Sprague-Dawley rat carcinogenic model assessed as normal area of tongue tissue at 30 mg/kg, iv administered on week 12 and measured on week 22 (reference value: 6.7%); type: functional; details: time 10 weeks
[3] = molecular target: Protein arginine N-methyltransferase 5 (Homo sapiens) (UniProt O14744); assay: Inhibition of PRMT5 in human SCC-25 cells assessed as increase in E-cadherin protein expression level at 10 uM incubated for 4 days by western blot analysis; type: cell-based; details: time 4.0 day
Protein arginine N-methyltransferase 5 (Homo sapiens), sequence (O14744 whole entry): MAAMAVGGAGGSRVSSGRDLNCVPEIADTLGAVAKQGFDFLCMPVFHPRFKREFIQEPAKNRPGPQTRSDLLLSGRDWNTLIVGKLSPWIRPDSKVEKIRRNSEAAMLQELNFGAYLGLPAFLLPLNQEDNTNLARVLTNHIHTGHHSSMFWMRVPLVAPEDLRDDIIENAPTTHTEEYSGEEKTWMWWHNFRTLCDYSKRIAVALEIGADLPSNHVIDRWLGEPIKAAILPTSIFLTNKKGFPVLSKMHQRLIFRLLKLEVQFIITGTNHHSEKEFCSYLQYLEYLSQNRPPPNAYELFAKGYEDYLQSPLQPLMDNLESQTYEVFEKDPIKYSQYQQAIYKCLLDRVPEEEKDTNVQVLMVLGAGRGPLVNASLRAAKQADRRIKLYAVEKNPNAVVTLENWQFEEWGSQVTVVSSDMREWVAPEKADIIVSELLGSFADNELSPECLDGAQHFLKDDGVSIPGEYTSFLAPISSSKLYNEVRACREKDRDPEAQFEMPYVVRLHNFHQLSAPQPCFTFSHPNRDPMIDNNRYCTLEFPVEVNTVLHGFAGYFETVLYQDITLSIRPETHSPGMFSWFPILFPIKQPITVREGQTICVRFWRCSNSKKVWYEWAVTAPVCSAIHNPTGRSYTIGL
Method in brief: (§1)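 HSC6 or SCC25 cells treated with 10 μM for 4 days. E-cadherin, N-cadherin and Twist1 proteins detected by immunoblot.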

[4] = molecular target: Protein arginine N-methyltransferase 5 (Homo sapiens) (UniProt O14744); assay: Inhibition of PRMT5 in human HSC-6 cells assessed as increase in E-cadherin protein expression level at 10 uM incubated for 4 days by western blot analysis; type: cell-based; details: time 4.0 day; method in brief: as §1
HSC-6 [5] = assay: Antitumor activity against human HSC-6 cells xenografted in BALB/c nude mouse model of orthotopic tumor assessed as as reduction in distant metastasis in liver at 30 mg/kg by H and E analysis; type: functional, organism-based
Rattus norvegicus [6] = assay: Antitumor activity against 4-Nitroquinoline-1-Oxide induced cancer Sprague-Dawley rat carcinogenic model assessed as reduction in lesion area of tongue tissue at 30 mg/kg, iv administered on week 12 and measured on week 22; type: functional, organism-based; details: time 10.0 weeks
[7] = Toxicity in BALB/c nude mouse xenografted with human HSC6 cells assessed as effect on kidney morphology at 15 to 30 mg/kg; type: organism-based; details: in vivo, dose 15-30 mg/kg
Method in brief: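 Subcutaneous xenograft in 4-week-old BALB/c nude mice given 6 × 10^7 HSC6 cells into the back. Groups were control, 15 mg/kg and 30 mg/kg. Body weight was monitored and major organs were examined for toxicity.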

SCC-25 = assay: Anti-invasive activity against human SCC-25 cells assessed as reduction in cell invasion at 10 uM for 4 days by transwell assay; type: functional, cell-based; details: time 4.0 day
Method in brief: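 Transwell migration and invasion with 8-μm pore inserts. HSC6 or SCC25 cells, including lines stably overexpressing Flag-Twist1, treated at 10 μM for 4 days. Mean ± SD of three independent experiments, one-way ANOVA.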

[8] = molecular target: Protein arginine N-methyltransferase 5 (Homo sapiens) (UniProt O14744); assay: Inhibition of PRMT5 in human HSC-6 cells assessed as increase in E-cadherin protein expression level at 10 uM incubated for 4 days by western blot analysis; details: time 4.0 day
HSC-6 [9] = assay: Anti-invasive activity against human HSC-6 cells assessed as reduction in cell invasion after 48 hrs incubated for 48 hrs by transwell assay; type: functional, cell-based

inhibition [3]: Active | inhibition [4]: Active | inhibition [8]: Active
SMILES: O=C(NC[C@H](O)CN1CCc2ccccc2C1)c1cc(NC2COC2)ncn1
Activity (Rattus norvegicus [1]): Active | Activity (Rattus norvegicus [2]): 38.5% | Activity (HSC-6 [5]): Active | Activity (Rattus norvegicus [6]): Active | Activity [7]: Non-Toxic | Activity (SCC-25): Active | Activity (HSC-6 [9]): Active
